Assay results published in ChEMBL document CHEMBL5154669, “G-Quadruplex DNA as a Target in Pathogenic Bacteria: Efficacy of an Extended Naphthalene Diimide Ligand and Its Mode of Action” (J Med Chem, 2022).
In brackets after ≈: the same amount, converted by molar mass. Values belong to the compound of their own block, whether it stands above or below them. Activity calls are given as the source filed them. The calls are words filed in the database; no cut-off is given here. Where a SMILES comes first, the peptide text is derived from it. Bridges are numbered along the chain shown (N, C = ends). [ ]: non-standard residue; d: D form. The star is where a group is joined. X1 = CC[C@H](C)CCCCC(=O)*; Orn = NCCC[C@H](N)C(=O)O; Dab = NCC[C@H](N)C(=O)O

How the values were obtained:
Escherichia coli [1] = assay: Bacteriolytic activity against Escherichia coli LMG 8223 incubated for 2 hrs; format: functional, organism-based
How it was run: (§1)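 Cultures grown 20 h were washed three times in HEPES with 5% glucose, adjusted to OD600 0.5 and exposed at 37 °C. OD600 was followed every 15 min for 2 h. Controls for E. coli were polymyxin B (2 μM) and erythromycin (32 μM). Controls for Gram-positive strains were gramicidin S (2 μM) and chloramphenicol (16 μM). Cells were then spotted on cMHB agar, 20 h, 37 °C, in triplicate.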

Bacillus cereus [2] = assay: Bacteriolytic activity against Bacillus cereus ATCC 10987 incubated for 2 hrs; format: functional, organism-based; how it was run: as §1
Enterococcus faecium [3] = assay: Bacteriolytic activity against Enterococcus faecium LMG 16003 incubated for 2 hrs; format: functional, organism-based; how it was run: as §1
Staphylococcus aureus [4] = assay: Bacteriolytic activity against Staphylococcus aureus LMG 8224 incubated for 2 hrs; format: functional, organism-based; how it was run: as §1
Enterobacter cloacae = assay: Antibacterial activity against Enterobacter cloacae LMG 02783 assessed as inhibition of bacterial growth incubated for 20 hrs by CLSI based broth microdilution method; format: functional
How it was run: (§2)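 Broth microdilution in cation-adjusted Mueller-Hinton broth following CLSI guidelines. DMSO stocks were at 10 mM; compounds were twofold serially diluted over 128 to 2 μM. The inoculum was at 5 × 10⁵, prepared from colonies grown 20 h at 37 °C and adjusted to 0.5 McFarland. Plates ran 20 h at 37 °C with OD600 read-out. MIC was the lowest concentration inhibiting visible growth, in triplicate.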

Acinetobacter baumannii = assay: Antibacterial activity against Acinetobacter baumannii LMG 01041 assessed as inhibition of bacterial growth incubated for 20 hrs by CLSI based broth microdilution method; format: functional; how it was run: as §2
Klebsiella aerogenes = assay: Antibacterial activity against Enterobacter aerogenes LMG 02094 assessed as inhibition of bacterial growth incubated for 20 hrs by CLSI based broth microdilution method; format: functional; how it was run: as §2
Escherichia coli [5] = assay: Antibacterial activity against Escherichia coli LMG 8223 assessed as inhibition of bacterial growth incubated for 20 hrs by CLSI based broth microdilution method; format: functional; how it was run: as §2
Klebsiella pneumoniae = assay: Antibacterial activity against Klebsiella pneumoniae LMG 20218 assessed as inhibition of bacterial growth incubated for 20 hrs by CLSI based broth microdilution method; format: functional; how it was run: as §2
Pseudomonas aeruginosa = assay: Antibacterial activity against Pseudomonas aeruginosa LMG 6395 assessed as inhibition of bacterial growth incubated for 20 hrs by CLSI based broth microdilution method; format: functional; how it was run: as §2
Salmonella enterica = assay: Antibacterial activity against Salmonella enterica LMG 07233 assessed as inhibition of bacterial growth incubated for 20 hrs by CLSI based broth microdilution method; format: functional; how it was run: as §2
Bacillus cereus [6] = assay: Antibacterial activity against Bacillus cereus ATCC 10987 assessed as inhibition of bacterial growth incubated for 20 hrs by CLSI based broth microdilution method; format: functional; how it was run: as §2
Bacillus cereus [7] = assay: Antibacterial activity against Bacillus cereus ATCC 14579 assessed as inhibition of bacterial growth incubated for 20 hrs by CLSI based broth microdilution method; format: functional; how it was run: as §2
Enterococcus faecalis [8] = assay: Antibacterial activity against Enterococcus faecalis LMG 08222 assessed as inhibition of bacterial growth incubated for 20 hrs by CLSI based broth microdilution method; format: functional; how it was run: as §2
Enterococcus faecalis [9] = assay: Antibacterial activity against Enterococcus faecalis LMG 16216 assessed as inhibition of bacterial growth incubated for 20 hrs by CLSI based broth microdilution method; format: functional; how it was run: as §2
Enterococcus faecalis [10] = assay: Antibacterial activity against Enterococcus faecalis V583 assessed as inhibition of bacterial growth incubated for 20 hrs by CLSI based broth microdilution method; format: functional; how it was run: as §2
Enterococcus faecium [11] = assay: Antibacterial activity against Enterococcus faecium LMG 16003 assessed as inhibition of bacterial growth incubated for 20 hrs by CLSI based broth microdilution method; format: functional; how it was run: as §2
Staphylococcus aureus [12] = assay: Antibacterial activity against Staphylococcus aureus LMG 8224 assessed as inhibition of bacterial growth incubated for 20 hrs by CLSI based broth microdilution method; format: functional; how it was run: as §2
Staphylococcus aureus [13] = assay: Antibacterial activity against Staphylococcus aureus LMG 10147 assessed as inhibition of bacterial growth incubated for 20 hrs by CLSI based broth microdilution method; format: functional; how it was run: as §2
Staphylococcus aureus [14] = assay: Antibacterial activity against Staphylococcus aureus LMG 15975 assessed as inhibition of bacterial growth incubated for 20 hrs by CLSI based broth microdilution method; format: functional; how it was run: as §2
[15] = tested on: Staphylococcus epidermidis; assay: Antibacterial activity against Staphylococcus epidermidis Tu3298 assessed as inhibition of bacterial growth incubated for 20 hrs by CLSI based broth microdilution method; format: functional; how it was run: as §2
DNA [16] = assay: Stabilization of Staphylococcus aureus in G Quadruplex DNA GGGGCTAATTGGGGCTGGTGG assessed as change in melting temperature at 10 uM incubated for 16 hrs by […]; format: nucleic-acid assay
How it was run: (§3)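 Readout was CD melting, not FRET: 2.5 μM oligonucleotide in 10 mM lithium cacodylate pH 7.4 with KCl set per sequence (initial Tm 60-70 °C). Annealed 95 °C 5 min, cooled to room temperature over 4 h, then ligand 10 μM (4 equiv) equilibrated 16 h at 20 °C. Ellipticity at 260 nm tracked every 0.1 °C, 20-95 °C at 5 °C/min; Tm by van't Hoff two-state fit.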

DNA [17] = assay: Stabilization of Staphylococcus aureus in G-quadruplex DNA GGA AGG AGG GGT GAC AGG G assessed as change in melting temperature at 10 uM incubated for 16 hrs by […]; format: nucleic-acid assay; how it was run: as §3
DNA [18] = assay: Stabilization of Staphylococcus aureus in G-quadruplex DNA GGGTTTGGGGCGGCGGTTGG assessed as change in melting temperature at 10 uM incubated for 16 hrs by FRET method; format: nucleic-acid assay
DNA [19] = assay: Stabilization of Escherichia coli in G-quadruplex DNA GGT GGG GAG GGG TAA GGG G assessed as change in melting temperature at 10 uM incubated for 16 hrs by FRET method; format: nucleic-acid assay; details: in the assay text read “by CD melting method” for “by FRET method”; how it was run: as §3
DNA [20] = assay: Stabilization of Escherichia coli in G-quadruplex DNA GGG GGA GGA GGA CGG GGG assessed as change in melting temperature at 10 uM incubated for 16 hrs by FRET method; format: nucleic-acid assay; details: in the assay text read “by CD melting method” for “by FRET method”; how it was run: as §3
DNA [21] = assay: Stabilization of Staphylococcus aureus in G Quadruplex DNA GGGGCTAATTGGGGCTGGTGG assessed as melting at 10 uM incubated for 16 hrs temperature by […]; format: nucleic-acid assay; how it was run: as §3
DNA [22] = assay: Stabilization of Staphylococcus aureus in G-quadruplex DNA GGA AGG AGG GGT GAC AGG G assessed as melting temperature at 10 uM incubated for 16 hrs […]; format: nucleic-acid assay; how it was run: as §3
DNA [23] = assay: Stabilization of Staphylococcus aureus in G-quadruplex DNA GGGTTTGGGGCGGCGGTTGG assessed as melting temperature at 10 uM incubated for 16 hrs by […]; format: nucleic-acid assay; how it was run: as §3
DNA [24] = assay: Stabilization of Escherichia coli in G-quadruplex DNA GGT GGG GAG GGG TAA GGG G assessed as melting temperature at 10 uM incubated for 16 hrs by […]; format: nucleic-acid assay; how it was run: as §3
DNA [25] = assay: Stabilization of Escherichia coli in G-quadruplex DNA GGG GGA GGA GGA CGG GGG assessed as melting temperature at 10 uM incubated for 16 hrs by […]; format: nucleic-acid assay; how it was run: as §3
DNA [26] = assay: Stabilization of Escherichia coli in G-quadruplex DNA GGG GCG GGG TGG GTT GG assessed as melting temperature at 10 uM incubated for 16 hrs by FRET method; format: nucleic-acid assay
Enterococcus faecium [27] = assay: Antibacterial activity against Enterococcus faecium LMG 11423 assessed as inhibition of bacterial growth incubated for 20 hrs by CLSI based broth microdilution method; details: LMG 11423, 20 h
DNA [28] = assay: Stabilization of Escherichia coli in G-quadruplex DNA GGG GCG GGG TGG GTT GG assessed as change in melting temperature at 10 uM incubated for 16 hrs by CD melting method

Structure (SMILES): CC[C@H](C)CCCCC(=O)N[C@@H](CCN)C(=O)N[C@H](C(=O)N[C@@H](CCN)C(=O)N[C@H]1CCNC(=O)[C@H]([C@@H](C)O)NC(=O)[C@H](CCN)NC(=O)[C@H](CCN)NC(=O)[C@H](CC(C)C)NC(=O)[C@@H](Cc2ccccc2)NC(=O)[C@H](CCN)NC1=O)[C@@H](C)O (X1-[Dab]T[Dab][Dab][Dab][dF]L[Dab][Dab]T; lactam 4-C)
Activity (Escherichia coli [1]): Active | Activity (Bacillus cereus [2]): Active | Activity (Enterococcus faecium [3]): Active | Activity (Staphylococcus aureus [4]): Active

Structure (SMILES): CC(C)C[C@@H]1NC(=O)[C@H](CCCN)NC(=O)[C@H](C(C)C)NC(=O)[C@@H]2CCCN2C(=O)[C@@H](Cc2ccccc2)NC(=O)[C@H](CC(C)C)NC(=O)[C@H](CCCN)NC(=O)[C@H](C(C)C)NC(=O)[C@@H]2CCCN2C(=O)[C@@H](Cc2ccccc2)NC1=O (cyclo(V[Orn]L[dF]PV[Orn]L[dF]P))
Activity (Escherichia coli [1]): Active | Activity (Bacillus cereus [2]): Active | Activity (Enterococcus faecium [3]): Active | Activity (Staphylococcus aureus [4]): Active

MIC (Enterobacter cloacae): > 128 µM | MIC (Acinetobacter baumannii): 64 µM (≈ 31.6 µg/mL) | MIC (Klebsiella aerogenes): 64 µM (≈ 31.6 µg/mL) | MIC (Escherichia coli [5]): > 128 µM | MIC (Klebsiella pneumoniae): > 128 µM | MIC (Pseudomonas aeruginosa): > 128 µM | MIC (Salmonella enterica): > 128 µM | MIC (Bacillus cereus [6]): 64 µM (≈ 31.6 µg/mL) | MIC (Bacillus cereus [7]): 64 µM (≈ 31.6 µg/mL) | MIC (Enterococcus faecalis [8]): 64 µM (≈ 31.6 µg/mL) | MIC (Enterococcus faecalis [9]): 32 µM (≈ 15.8 µg/mL) | MIC (Enterococcus faecalis [10]): 32 µM (≈ 15.8 µg/mL) | MIC (Enterococcus faecium [11]): 16 µM (≈ 7.9 µg/mL) | MIC (Staphylococcus aureus [12]): 128 µM (≈ 63.2 µg/mL) | MIC (Staphylococcus aureus [13]): 128 µM (≈ 63.2 µg/mL) | MIC (Staphylococcus aureus [14]): 128 µM (≈ 63.2 µg/mL) | MIC [15]: 128 µM (≈ 63.2 µg/mL) | ΔTm (DNA [16]): 16.6 °C | ΔTm (DNA [17]): 12 °C | ΔTm (DNA [18]): 14.9 °C | ΔTm (DNA [19]): 12.2 °C | ΔTm (DNA [20]): 22.8 °C | Tm (DNA [21]): 77.6 °C | Tm (DNA [22]): 76.2 °C | Tm (DNA [23]): 74.3 °C | Tm (DNA [24]): 72.2 °C | Tm (DNA [25]): 92.8 °C | Tm (DNA [26]): 78 °C | MIC (Enterococcus faecium [27]): 16 µM (≈ 7.9 µg/mL) | ΔTm (DNA [28]): 14.3 °C
Structure (SMILES): CCCNc1cc2c3c(ccc4c3c1C(=O)N(CCCN(C)C)C4=O)C(=O)N(CCCN(C)C)C2=O
